Measured values published in ChEMBL document CHEMBL1938314, “Electrochemical and spectroscopic investigations of isoniazide and its analogs with ds.DNA at physiological pH: evaluation of biological activities” (Eur J Med Chem, 2012).
Converted amounts (≈) assume the structure as drawn. The source made the active and inactive calls. No cut-off for these calls is given here.

How the values were obtained:
[1] = test system: Nucleic Acid; assay: Binding affinity to chicken blood dsDNA at pH 7.4 by cyclic voltammetry; format: nucleic-acid assay; details: Gallus gallus
Procedure, shortened: (§1)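 Cyclic voltammetry at glassy carbon electrode vs SCE. Compound 1 mM in acetate pH 4.7 or phosphate pH 7.4 buffer at 37 °C, argon-purged 10–15 min. Scanned −1 to +1.5 V at 100 mV/s before and after chicken blood DNA (10–50 µM final). Peak current decrease and Ep shift recorded; Kb derived from current decrease.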

[2] = test system: Nucleic Acid; assay: Binding affinity to chicken blood dsDNA at pH 7.4 by UV-spectroscopy; format: nucleic-acid assay; details: Gallus gallus
Procedure, shortened: (§2)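 Chicken blood DNA (A260/A280 >1.8) quantified at 260 nm (ε 6600). Compound held at 1.1 × 10^-4 M; DNA titrated 10–50 µM in acetate pH 4.7 or phosphate pH 7.4 buffer at 37 °C; UV absorbance recorded. Kb taken as intercept/slope of A0/(A−A0) vs 1/[DNA] (Benesi–Hildebrand); ΔG = −RTlnKb.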

[3] = test system: Artemia; assay: Cytotoxicity against brine shrimps after 24 hr; format: functional; details: read-out: LD50 (the source's name)
Procedure, shortened: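 Brine shrimp lethality. Artemia salina hatched 48 h at room temperature in aerated artificial sea water (sea salt 38 g/l). Ten active nauplii per vial in 5 ml sea water with compound at 10, 100 and 1000 µg/ml final. Survivors counted after 24 h, run in triplicate. LD50 derived by Finney analysis.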

[4] = test system: Nucleic Acid; assay: Enhancement of OH-radical-induced oxidative Escherichia coli pBR322 damage at 1000 ug/ml incubated for 1 hr in dark by agarose gel electrophoresis; format: nucleic-acid assay
Procedure, shortened: (§3)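 pBR322 plasmid diluted in 50 mM phosphate buffer. 15 µl reactions held diluted plasmid, test compound (1000, 100 or 10 µg/ml), 2 mM FeSO4 and 30% H2O2. Incubated 37 °C for 1 h in dark. Controls: plasmid plus FeSO4/H2O2, and untreated plasmid. Run on 1% agarose in TBE, ethidium bromide stained; supercoiled band intensity compared with control.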

[5] = test system: Nucleic Acid; assay: Binding affinity to chicken blood dsDNA at pH 4.7 by cyclic voltammetry; format: nucleic-acid assay; details: Gallus gallus; procedure, shortened: as §1
[6] = test system: Nucleic Acid; assay: Binding affinity to chicken blood dsDNA assessed as shift in Ep/mv at 1 x 10 '-3 M at pH 7.4 by cyclic voltammetry; format: nucleic-acid assay; details: Gallus gallus; procedure, shortened: as §1
[7] = test system: Staphylococcus aureus; assay: Antibacterial activity against Staphylococcus aureus ATCC 6538 after 24 hrs by agar well diffusion method; format: functional; details: ATCC 6538, 24 h
Procedure, shortened: (§4)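 MIC by agar well diffusion with serial dilutions. Strains grown in LB at 37 °C for 24 h. 0.75 ml broth culture mixed into 75 ml nutrient agar and poured; 8 mm wells cut, filled with test sample in DMSO. Plates incubated 37 °C for 24 h. DMSO served as negative control, roxithromycin and cefixime as positive controls.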

[8] = test system: Micrococcus luteus; assay: Antibacterial activity against Micrococcus luteus ATCC 10240 after 24 hrs by agar well diffusion method; format: functional; details: ATCC 10240, 24 h; procedure, shortened: as §4
[9] = test system: Bordetella bronchiseptica; assay: Antibacterial activity against Bordetella bronchiseptica ATCC 10580 at 1 mg/ml after 24 hrs by agar well diffusion method; format: functional; details: for zone of inhibition at 1000 µg/mL: ATCC 10580, 24 h, read-out: DIZ
Procedure, shortened: (§5)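 Agar well diffusion. Strains grown in LB at 37 °C for 24 h; 0.75 ml broth culture seeded into 75 ml nutrient agar. 8 mm wells received 100 µl of sample at 1 mg/ml in DMSO. Incubated 37 °C for 24 h; inhibition zone diameter measured in mm. DMSO negative control; roxithromycin and cefixime (1 mg/ml) positive controls.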

[10] = test system: Micrococcus luteus; assay: Antibacterial activity against Micrococcus luteus ATCC 10240 at 1 mg/ml after 24 hrs by agar well diffusion method; format: functional; details: for zone of inhibition at 1000 µg/mL: ATCC 10240, 24 h, read-out: DIZ; procedure, shortened: as §5
[11] = test system: Nucleic Acid; assay: Binding affinity to chicken blood dsDNA assessed as shift in Ep/mv at 1 x 10 '-3 M at pH 4.7 by cyclic voltammetry; format: nucleic-acid assay; details: Gallus gallus; procedure, shortened: as §1
[12] = test system: Bordetella bronchiseptica; assay: Antibacterial activity against Bordetella bronchiseptica ATCC 10580 after 24 hrs by agar well diffusion method; format: functional; details: ATCC 10580, 24 h; procedure, shortened: as §4
[13] = test system: Staphylococcus aureus; assay: Antibacterial activity against Staphylococcus aureus ATCC 6538 at 1 mg/ml after 24 hrs by agar well diffusion method; format: functional; details: for zone of inhibition at 1000 µg/mL: ATCC 6538, 24 h, read-out: DIZ; procedure, shortened: as §5
[14] = test system: Salmonella typhi; assay: Antibacterial activity against Salmonella typhi ATCC 6539 after 24 hrs by agar well diffusion method; format: functional, Salmonella enterica subsp. enterica serovar Typhi; details: Salmonella enterica, ATCC 6539, 24 h
[15] = test system: Nucleic Acid; assay: Binding affinity to chicken blood dsDNA assessed as decrease in current at 1 x 10 '-3 M at pH 7.4 by cyclic voltammetry; format: nucleic-acid assay; design: scale not given: the % may be the effect or the level left; details: Gallus gallus; procedure, shortened: as §1
[16] = test system: Escherichia coli; assay: Antibacterial activity against Escherichia coli ATCC 15224 at 1 mg/ml after 24 hrs by agar well diffusion method; format: functional; details: for zone of inhibition at 1000 µg/mL: ATCC 15224, 24 h, read-out: DIZ; procedure, shortened: as §5
[17] = test system: Klebsiella aerogenes; assay: Antibacterial activity against Enterobacter aerogenes ATCC 13048 at 1 mg/ml after 24 hrs by agar well diffusion method; format: functional; details: for zone of inhibition at 1000 µg/mL: ATCC 13048, 24 h, read-out: DIZ; procedure, shortened: as §5
[18] = test system: Nucleic Acid; assay: Binding affinity to chicken blood dsDNA assessed as hyperchromic effect at 1.1 x 10 '-4 M at pH 4.7 by UV-spectroscopy; format: nucleic-acid assay; details: Gallus gallus; procedure, shortened: as §2
[19] = test system: Nucleic Acid; assay: Binding affinity to chicken blood dsDNA assessed as hyperchromic effect at 1.1 x 10 '-4 M at pH 7.4 by UV-spectroscopy; format: nucleic-acid assay; details: Gallus gallus; procedure, shortened: as §2
[20] = test system: Nucleic Acid; assay: Binding affinity to chicken blood dsDNA at pH 4.7 by UV-spectroscopy; format: nucleic-acid assay; details: Gallus gallus; procedure, shortened: as §2
[21] = test system: Klebsiella aerogenes; assay: Antibacterial activity against Enterobacter aerogenes ATCC 13048 after 24 hrs by agar well diffusion method; format: functional; details: ATCC 13048, 24 h; procedure, shortened: as §4
[22] = test system: Nucleic Acid; assay: Binding affinity to chicken blood dsDNA assessed as decrease in current at 1 x 10 '-3 M at pH 4.7 by cyclic voltammetry; format: nucleic-acid assay; design: scale not given: the % may be the effect or the level left; details: Gallus gallus; procedure, shortened: as §1
[23] = test system: Nucleic Acid; assay: Antioxidant activity against OH-radical-induced oxidative Escherichia coli pBR322 damage at 10 to 100 ug/ml incubated for 1 hr in dark by agarose gel electrophoresis; format: nucleic-acid assay; procedure, shortened: as §3
[24] = test system: Salmonella typhi; assay: Antibacterial activity against Salmonella typhi ATCC 6539 at 1 mg/ml after 24 hrs by agar well diffusion method; format: functional, Salmonella enterica subsp. enterica serovar Typhi; details: for zone of inhibition at 1000 µg/mL: Salmonella enterica, ATCC 6539, 24 h, read-out: DIZ; for diameter of the inhibition zone (DIZ): Salmonella enterica subsp. enterica serovar Typhi
Procedure, shortened: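 Agar well diffusion. S. typhi ATCC 6539 grown in LB at 37 °C for 24 h, 0.75 ml broth culture seeded into 75 ml nutrient agar. 8 mm wells received 100 µl of sample at 1 mg/ml in DMSO. Plates incubated 37 °C for 24 h and inhibition zone diameter measured in mm. DMSO as negative control; roxithromycin and cefixime (1 mg/ml) as positive controls.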

[25] = test system: Escherichia coli; assay: Antibacterial activity against Escherichia coli ATCC 15224 after 24 hrs by agar well diffusion method; format: functional; details: ATCC 15224, 24 h; procedure, shortened: as §4
[26] = test system: Nucleic Acid; assay: Antioxidant activity against OH-radical-induced oxidative Escherichia coli pBR322 damage at 10 to 1000 ug/ml incubated for 1 hr in dark by agarose gel electrophoresis; format: nucleic-acid assay; procedure, shortened: as §3
[27] = test system: Nucleic Acid; assay: Antioxidant activity against OH-radical-induced oxidative Escherichia coli pBR322 damage at 10 ug/ml incubated for 1 hr in dark by agarose gel electrophoresis; format: nucleic-acid assay; procedure, shortened: as §3
[28] = test system: Nucleic Acid; assay: Antioxidant activity against OH-radical-induced oxidative Escherichia coli pBR322 damage at 100 to 1000 ug/ml incubated for 1 hr in dark by agarose gel electrophoresis; format: nucleic-acid assay; procedure, shortened: as §3

| SMILES | Kb [1] | Kb [2] | LC50 [3] | Kb [5] | Activity [6] | zone of inhibition at 1000 µg/mL [9] | zone of inhibition at 1000 µg/mL [10] | Activity [11] | zone of inhibition at 1000 µg/mL [13] | Activity [15] | zone of inhibition at 1000 µg/mL [16] | zone of inhibition at 1000 µg/mL [17] | Activity [18] | Activity [19] | Kb [20] | Activity [22] | zone of inhibition at 1000 µg/mL [24] | diameter of the inhibition zone (DIZ) [9] | diameter of the inhibition zone (DIZ) [10] | diameter of the inhibition zone (DIZ) [13] | also measured |
| --- | --- | --- | --- | --- | --- | --- | --- | --- | --- | --- | --- | --- | --- | --- | --- | --- | --- | --- | --- | --- | --- |
| NNC(=O)c1ccc(O)cc1O | 1.31 ×10⁴ /M | 1.24 ×10⁴ /M | 419 µg/mL (≈ 2490 µM) | 3.13 ×10⁴ /M | 37 | 18.2 mm | 18.2 mm | 20 | 13.4 mm | 26.1% | 25.1 mm | 15.3 mm | Active | Active | 2.02 ×10⁴ /M | 29.2% | 24.6 mm | – | – | – | Activity [4]: Toxic; MIC [7]: 200 µg/mL (≈ 1190 µM); MIC [8]: 800 µg/mL (≈ 4760 µM); MIC [12]: 800 µg/mL (≈ 4760 µM); MIC [14]: 100 µg/mL (≈ 595 µM); MIC [21]: 800 µg/mL (≈ 4760 µM); Activity [23]: Active; MIC [25]: 100 µg/mL (≈ 595 µM) |
| C=CC1=C(C(=O)O)N2C(=O)[C@@H](NC(=O)/C(=N\OCC(=O)O)c3csc(N)n3)[C@H]2SC1 [CEFIXIME] | – | – | – | – | – | 38.5 mm | 38.7 mm | – | 39.1 mm | – | 40.5 mm | 16.1 mm | – | – | – | – | 34.3 mm | – | – | – | – |
| NNC(=O)c1ccncc1 [ISONIAZID] | 1.6 ×10⁴ /M | 1.42 ×10⁴ /M | 1070 µg/mL (≈ 7840 µM) | 2.03 ×10⁴ /M | 8 | – | – | 51 | – | 77.1% | – | – | Active | Active | 1.6 ×10⁴ /M | 50.8% | – | inactive | inactive | inactive | Activity [26]: Active; diameter of the inhibition zone (DIZ) [16]: inactive; diameter of the inhibition zone (DIZ) [17]: inactive; diameter of the inhibition zone (DIZ) [24]: inactive |
| NNC(=O)c1cnccn1 [PYRAZINE CARBOXYLIC ACID HYDRAZIDE] | 1.21 ×10⁴ /M | 1.1 ×10⁴ /M | 313 µg/mL (≈ 2260 µM) | 1.7 ×10⁴ /M | 51 | – | – | 44 | – | 33.3% | – | – | Active | Active | 1.6 ×10⁴ /M | 75% | – | inactive | inactive | inactive | Activity [27]: inactive; diameter of the inhibition zone (DIZ) [16]: inactive; diameter of the inhibition zone (DIZ) [17]: inactive; Activity [28]: Active; diameter of the inhibition zone (DIZ) [24]: inactive |
| CC[C@H]1OC(=O)[C@H](C)[C@@H](O[C@H]2C[C@@](C)(OC)[C@@H](O)[C@H](C)O2)[C@H](C)[C@@H](O[C@@H]2O[C@H](C)C[C@H](N(C)C)[C@H]2O)[C@](C)(O)C[C@@H](C)/C(=N\OCOCCOC)[C@H](C)[C@@H](O)[C@]1(C)O [ROXITHROMYCIN] | – | – | – | – | – | 18.2 mm | 30.2 mm | – | 32 mm | – | 18.1 mm | 31.2 mm | – | – | – | – | 27.9 mm | – | – | – | – |
